Laboratory results: ChEMBL document CHEMBL1154591, “Synthesis and in vitro microbiological evaluation of novel 4-aryl-5-isopropoxycarbonyl-6-methyl-3,4-dihydropyrimidinones” (2010)
≈ marks a conversion by molar mass, not a printed value.

Key:
Candida albicans = test: Antifungal activity against Candida albicans after 72 to 96 hrs by two fold serial dilution technique; type: functional
How it was run: (§1)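 Twofold serial dilution in Sabouraud's dextrose broth. Compounds were taken up in DMSO as 1 mg/ml stocks, and 0.2 ml of stock was added to 1.8 ml of seeded broth for the first dilution, giving six dilutions. Seeded broth came from 24 h to 7-day Sabouraud's agar slant cultures, with a final inoculum of 1.1–1.5 × 10² cfu/ml. Tubes were incubated at 28 ± 1 °C for 72–96 h, and MIC was read visually. Broth-only and solvent controls were included.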

Mucor = test: Antifungal activity against Mucor after 72 to 96 hrs by two fold serial dilution technique; type: functional; how it was run: as §1
Escherichia coli = test: Antibacterial activity against Escherichia coli after 24 hrs by two fold serial dilution technique; type: functional
How it was run: (§2)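 Twofold serial broth dilution in nutrient broth. Compounds were taken up in DMSO as 1 mg/ml stocks, and 0.2 ml of stock was added to 1.8 ml of seeded broth for the first dilution, giving six dilutions in all. Seeded broth came from 24 h nutrient agar cultures, with a final inoculum of 10⁵ cfu/ml at pH 7.4 ± 0.2. Tubes were incubated at 37 ± 1 °C, and MIC was read visually after 24 h. Broth-only and solvent controls were included.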

Rhizopus = test: Antifungal activity against Rhizopus after 72 to 96 hrs by two fold serial dilution technique; type: functional; how it was run: as §1
Klebsiella pneumoniae = test: Antibacterial activity against Klebsiella pneumoniae after 24 hrs by two fold serial dilution technique; type: functional; how it was run: as §2
Salmonella typhi = test: Antibacterial activity against Salmonella typhi after 24 hrs by two fold serial dilution technique; type: functional, Salmonella enterica subsp. enterica serovar Typhi; conditions: Salmonella enterica
How it was run: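 Twofold serial broth dilution in nutrient broth. Compounds dissolved in DMSO as 1 mg/ml stocks; 0.2 ml added to 1.8 ml seeded broth, then serially diluted to six dilutions. Inoculum from 24 h nutrient agar cultures, final 10⁵ cfu/ml, pH 7.4 ± 0.2. Incubated at 37 ± 1 °C; MIC read visually at 24 h. Seeded-broth and solvent controls; ciprofloxacin standard.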

Aspergillus flavus = test: Antifungal activity against Aspergillus flavus after 72 to 96 hrs by two fold serial dilution technique; type: functional; how it was run: as §1
Pseudomonas aeruginosa = test: Antibacterial activity against Pseudomonas aeruginosa after 24 hrs by two fold serial dilution technique; type: functional; how it was run: as §2
Staphylococcus aureus = test: Antibacterial activity against Staphylococcus aureus after 24 hrs by two fold serial dilution technique; type: functional; how it was run: as §2

| Structure (SMILES) | MIC (Candida albicans) | MIC (Mucor) | MIC (Escherichia coli) | MIC (Rhizopus) | MIC (Klebsiella pneumoniae) | MIC (Salmonella typhi) | MIC (Aspergillus flavus) | MIC (Pseudomonas aeruginosa) | MIC (Staphylococcus aureus) |
| --- | --- | --- | --- | --- | --- | --- | --- | --- | --- |
| CC1=C(C(=O)OC(C)C)C(c2ccc(F)cc2)NC(=O)N1 (stereo not drawn) | 12.5 µg/mL (≈ 42.8 µM) | 25 µg/mL (≈ 85.5 µM) | 25 µg/mL (≈ 85.5 µM) | 12.5 µg/mL (≈ 42.8 µM) | 25 µg/mL (≈ 85.5 µM) | 12.5 µg/mL (≈ 42.8 µM) | 25 µg/mL (≈ 85.5 µM) | 12.5 µg/mL (≈ 42.8 µM) | 12.5 µg/mL (≈ 42.8 µM) |
| CC1=C(C(=O)OC(C)C)C(c2ccccc2)NC(=S)N1 (stereo not drawn) | 50 µg/mL (≈ 172 µM) | 50 µg/mL (≈ 172 µM) | 200 µg/mL (≈ 689 µM) | 100 µg/mL (≈ 344 µM) | 100 µg/mL (≈ 344 µM) | 100 µg/mL (≈ 344 µM) | 100 µg/mL (≈ 344 µM) | 50 µg/mL (≈ 172 µM) | 50 µg/mL (≈ 172 µM) |
| COc1ccc(C2NC(=O)NC(C)=C2C(=O)OC(C)C)cc1 (stereo not drawn) | 50 µg/mL (≈ 164 µM) | 50 µg/mL (≈ 164 µM) | 100 µg/mL (≈ 329 µM) | 50 µg/mL (≈ 164 µM) | 100 µg/mL (≈ 329 µM) | 50 µg/mL (≈ 164 µM) | 100 µg/mL (≈ 329 µM) | 50 µg/mL (≈ 164 µM) | 50 µg/mL (≈ 164 µM) |
| CC1=C(C(=O)OC(C)C)C(c2ccccc2Cl)NC(=O)N1 (stereo not drawn) | 25 µg/mL (≈ 81 µM) | 50 µg/mL (≈ 162 µM) | 50 µg/mL (≈ 162 µM) | 50 µg/mL (≈ 162 µM) | 50 µg/mL (≈ 162 µM) | 25 µg/mL (≈ 81 µM) | 100 µg/mL (≈ 324 µM) | 25 µg/mL (≈ 81 µM) | 25 µg/mL (≈ 81 µM) |
| CC1=C(C(=O)OC(C)C)C(c2ccccc2)NC(=O)N1 (stereo not drawn) | 100 µg/mL (≈ 365 µM) | 200 µg/mL (≈ 729 µM) | 200 µg/mL (≈ 729 µM) | 200 µg/mL (≈ 729 µM) | 200 µg/mL (≈ 729 µM) | 200 µg/mL (≈ 729 µM) | – | 100 µg/mL (≈ 365 µM) | 200 µg/mL (≈ 729 µM) |
| CC1=C(C(=O)OC(C)C)C(c2ccc(C)cc2)NC(=O)N1 (stereo not drawn) | 50 µg/mL (≈ 173 µM) | 50 µg/mL (≈ 173 µM) | 100 µg/mL (≈ 347 µM) | 50 µg/mL (≈ 173 µM) | 100 µg/mL (≈ 347 µM) | 100 µg/mL (≈ 347 µM) | 200 µg/mL (≈ 694 µM) | 50 µg/mL (≈ 173 µM) | 100 µg/mL (≈ 347 µM) |
| CC1=C(C(=O)OC(C)C)C(c2ccc([N+](=O)[O-])cc2)NC(=O)N1 (stereo not drawn) | 12.5 µg/mL (≈ 39.1 µM) | 12.5 µg/mL (≈ 39.1 µM) | 12.5 µg/mL (≈ 39.1 µM) | 12.5 µg/mL (≈ 39.1 µM) | 12.5 µg/mL (≈ 39.1 µM) | 12.5 µg/mL (≈ 39.1 µM) | 25 µg/mL (≈ 78.3 µM) | 12.5 µg/mL (≈ 39.1 µM) | 12.5 µg/mL (≈ 39.1 µM) |
| O=C(O)c1cn(C2CC2)c2cc(N3CCNCC3)c(F)cc2c1=O [CIPROFLOXACIN] | – | – | 25 µg/mL (≈ 75.4 µM) | – | 25 µg/mL (≈ 75.4 µM) | 50 µg/mL (≈ 151 µM) | – | – | – |
| C[C@@H]1[C@H](O)[C@@H](C)/C=C/C=C/C=C/C=C/C=C/C=C/C=C/[C@H](O[C@@H]2O[C@H](C)[C@@H](O)[C@H](N)[C@@H]2O)C[C@@H]2O[C@](O)(C[C@@H](O)C[C@@H](O)[C@H](O)CC[C@@H](O)C[C@@H](O)CC(=O)O[C@H]1C)C[C@H](O)[C@H]2C(=O)O [AMPHOTERICIN B] | 25 µg/mL (≈ 27.1 µM) | 50 µg/mL (≈ 54.1 µM) | – | 25 µg/mL (≈ 27.1 µM) | – | – | 50 µg/mL (≈ 54.1 µM) | – | – |
| CC1=C(C(=O)OC(C)C)C(c2ccc(Cl)cc2)NC(=O)N1 (stereo not drawn) | 25 µg/mL (≈ 81 µM) | 50 µg/mL (≈ 162 µM) | 50 µg/mL (≈ 162 µM) | 25 µg/mL (≈ 81 µM) | 50 µg/mL (≈ 162 µM) | 25 µg/mL (≈ 81 µM) | 100 µg/mL (≈ 324 µM) | 25 µg/mL (≈ 81 µM) | 25 µg/mL (≈ 81 µM) |
